From the RNAGym collection of RNA variant scans (doi:10.1126/science.aae0568)
Variants at the floor of the assay were thinned out.

B1: tRNA (parent)
chain: GUUCCGUUGGCGUAAUGGUAACGCGUCUCCCUCCUAAGGAGAAGACUGCGGGUUCGAGUCCCGUACGGAACG

Variants of: B1
Assay: yeast fitness relative to wild type (ratio to wild type); higher = fitter; tRNA-Arg(CCU), competitive growth, 37 C, YPD
Summary of the method: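 Changes in genotype frequencies gave Darwinian fitness relative to wild type. Frequencies were read by 100-nucleotide paired-end sequencing of gene amplicons before and after pooled Saccharomyces cerevisiae strains, carrying tRNA-Arg(CCU) gene variants at the native locus, were competed in YPD at 37°C for 24 hours in six replicates. A genotype was kept only with ≥ 100 starting reads, and estimates < 0.5 were set to 0.5.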
Variant GAUCCGUUGGCGUAAUGGUAACGCGUCUCCCUCCUAAGGAGACGACUGCGGGUUCGAGUCUCGUACGGAACG [U2A A43C C61U] has a yeast fitness of 0.572. In the case of GAUCCGUUGGCGUAAUGGUCACGCGUCUCCCUCCUAAGGAGAAGACUGCGGGUUCGAGUCCUGUAGGGAACG [U2A A20C C62U C66G], the yeast fitness is reported as ≤ 0.5. With GAUCCGUUGGCGUAAUGGUAACGCGUCUCCCUCCUAUGGAGAAGACUGCGGGAUCGAGUCCUGUACGGAACG [U2A A37U U53A C62U] the yeast fitness was ≤ 0.5. Work on GAUCCGUUGGCGUCAUGGUAACGCGUCUCUCUCGUAAGGAGAAGACUGCGGGUUCGAGUCCCAUACGGAACG [U2A A14C C30U C34G G63A] yielded a yeast fitness of 0.574. GAUCCGUUGGCGUAAUGGUUACGCGUCUCCCUCCUAAGGAGAAGACUGCGGGUUCGAGUCCCGUACGGAACG [U2A A20U] gave a yeast fitness of 0.732. With GAUCCGUUGGCGUAUAGGUAACGCGUCUCCCUCCUAAGGAGAAGACUGCGGGUUCGAGUUCGGUCCGGUACG [U2A A15U U16A C60U C62G A65C A69U] the yeast fitness was ≤ 0.5. Work on GAUGCGUUGGCGUAAUGGUAACGCGUCUCCCUCCUAAGGAGAAGACUGCGGGUUAGAGUCCCGUACGGAACG [U2A C4G C55A] yielded a yeast fitness of 0.57. Work on GAUCCGUUGGCGUAAUGGUCACGCGUCUCCCUCCUAAGGAGAAGACUGCGGGUUCGAGUCCCGUAUGGAACG [U2A A20C C66U] yielded a yeast fitness of 0.753. GAUUCGUUGGCGUAAUGGUAACGCGUCUCCCUCCUAAGGAGAAGACUGCGGGUUCGAGUCCCGUACGGUACG [U2A C4U A69U] gave a yeast fitness of 0.787. For GAUCCGUUGGCGUAAUGGUCACGCGUCUCCCUCCUAAGGAGAAGACUGCGGGUUCGAGUCCCGUACGAAACG [U2A A20C G68A], the yeast fitness was 0.719. Work on GAUCCGUUGGCGUAAUGGUAACGCGUCUCCCUCCUAAGGAGAAGACUGCGGGUUCGUGUCCCGUACGGAACG [U2A A57U] yielded a yeast fitness of 0.663. For GAUCCGUUGGCGUAAUGGUAGCGCGUCUCCCUCCUAAGGAGAACACUGCGGGUUCGAGGCCCGUACGGAACG [U2A A21G G44C U59G], the yeast fitness was ≤ 0.5. For GAUCCGUUGGCGUAAUGGUAGCGCGUCUUCCUCCUAAGGUGAAGACUGCGGGUUCGAGUCCCGUACGGAACG [U2A A21G C29U A40U], the yeast fitness was 0.57. Work on GAUCCGUUGGCGUAGCGGUCUCGCGCCUCCCUCCUAAGGAGAAGACUGCGGGUUCGAGUCCCGUACGGAACG [U2A A15G U16C A20C A21U U26C] yielded a yeast fitness of 0.583. GAUUCGUGGGCGUAAUGGUAACGCGUCUCCCUCCUAAGGAGAAGACUGCGGGUUGGAGUCCCGUACGGAACG [U2A C4U U8G C55G] gave a yeast fitness of 0.513. For GAUCCGUUGGCGUAAUGGUUACGCGUCUCCCUCCCAAGGAGAAGACUGCGGGUUCGAGUCCCGUACGGAACG [U2A A20U U35C], the yeast fitness was ≤ 0.5. In the case of GAUCAGUUGGCGUAAUGGUAACGCGUCUCCCUCCUAAGGAACAGACUGCCGGUUCGAGUCCCGUACGGAGCG [U2A C5A G41A A42C G50C A70G], the yeast fitness is reported as ≤ 0.5. GAUCCGUUGGCGUAAUGGUAGCGCGUUUCCCUCCUAAGGAGAAGACUGCGGGUUCGAGUCCCGUACGGAACG [U2A A21G C27U] gave a yeast fitness of 0.693. Variant GAUCAGUUCGCGUAACGGUAACGCCUCUCCCUCCUAAGGAGAAGACUGCGGGUUCGAGUCCCGUACGCAACG [U2A C5A G9C U16C G25C G68C] has a yeast fitness of 0.586. In the case of GAUCCGUUGGCGUAAUGGUGACGCGUCUCCCUCCUAAGGAGAAAACUGCGGGUUCGAGUCCCGUACGGAACG [U2A A20G G44A], the yeast fitness is reported as 0.531. For GAUCCGUUGGCGUAAUGGUAGCGCGUCUCCCUCCUAAGGAGAAGAGUGCGGGUCCGAGUCCCGUACGGAACG [U2A A21G C46G U54C], the yeast fitness was ≤ 0.5. In the case of GAUACGUUGGCGCAAUGGUAACGCGUCUCCCUCCUAAGGAGGAGACUGCGGGUUGGAGUCCCGUACAGAACG [U2A C4A U13C A42G C55G G67A], the yeast fitness is reported as ≤ 0.5. Work on GAUCCGUUGGCGUAAUGGUAACGCGUCUCCCUCCUAAGGAGAAGACUGCGGGUUCGAGUCCCGUCCGGAACG [U2A A65C] yielded a yeast fitness of 0.848. For GAUCCGUUGGCGUAAUGGUAACGCGUCUCCCUCCUAAGGAGACGACUGUGGGUUCGAGUCCCGUACGGAACG [U2A A43C C49U], the yeast fitness was 0.602. In the case of GAUCCGUUGGCGUAAUGGUGACGCGUCUUCCUACUAAGGAGAAGACUGCGGGUUAGAGUGCCGUACGGAACG [U2A A20G C29U C33A C55A C60G], the yeast fitness is reported as ≤ 0.5. In the case of GAUCCGUUGGCGUAAUGGUAACGCGUCUCCCUCCUAAGGAGAAGGCUGCGGGUUCGAGUCCCGUACGGAACG [U2A A45G], the yeast fitness is reported as 1.09. GAUCCGUUGGCGUAAUGGUAACGCGUCUCCCUCCUAAGGAGAAGUCUGCGGGUUCGAGUCCCGUACGGAACG [U2A A45U] showed a yeast fitness of 0.863. For GAUCCGUUGGCGUAUUGGUAACGCGUCUCCCUCCUAAGGAGAAGACUGGGGGUUCGAGUCCCGUACGGAACG [U2A A15U C49G], the yeast fitness was ≤ 0.5. In the case of GAUCCGUUGGCGUAGUGGUAACGCGUCUCCCUCCUAAGGAGAAGACUGCGGGUUCGAGUCCCGUACGGAACG [U2A A15G], the yeast fitness is reported as 0.981. In the case of GAUCAGUUGGCGUAAUGGUAACGCGUCUCCAUCCUAAGGAGAGGCCUGCGGGUUCGAGUCCCGUACGGAACG [U2A C5A C31A A43G A45C], the yeast fitness is reported as ≤ 0.5. In the case of GAUCCGUUGGCGUAAUGGUAACGCGUCUCCCUCCUAAGGAGAUGACUGCGGGUUCGCGUCUCGUACGGAACG [U2A A43U A57C C61U], the yeast fitness is reported as 0.578. With GAUCCGUUGGCGUAAUGGUAGCGAGUCUCCCUCCUAAGGAGAAGACUGCGGGUUCGAGUCCCGUACGGAACG [U2A A21G C24A] the yeast fitness was ≤ 0.5. With GAUCCGUUGGCGUAAUGGUUACGCGUCUCCCUCAUAAGGAGAAGACUGCGGGUUCGAGUCUCGUACGGAACG [U2A A20U C34A C61U] the yeast fitness was ≤ 0.5. In the case of GAUACGUUGGCGUAAUGGUAACGCGUCUCCCUCCUAAGGAGAAGAGUGCGGAUUCGAGUCCCGUACGGAACG [U2A C4A C46G G52A], the yeast fitness is reported as ≤ 0.5. Work on GAUCCGUUGGCGUAAUGGUAACGCGUCUCCCUCCUAAGGAGAAGACUGCGGGUUCGAGUCCCGUACGGCACG [U2A A69C] yielded a yeast fitness of 0.959. Work on GAUCCGUUGGCGUAAUGGUAACGCGUCUCCCUCCUAAGGAGAAGACUGCGGGUUCGAGUCCCGUACGGUACG [U2A A69U] yielded a yeast fitness of 0.874. GAUCCGUUGGCGUCAUGGUAACGCGUCUCCCUCCUGAGGAGAAGACUGCGGGUUCGAGUCCCGUAUGGAACG [U2A A14C A36G C66U] gave a yeast fitness of 0.639.
